# pIC50: −log10 of the molar value.
# What was measured:
# [1] = Drug uptake in human A-375 cells expressing PD-L1 xenografted in bilateral tumors bearing BALB/c mouse model at ~7.4 MBq measured for 50 mins by micro-PET imaging analysis; assay type: ADME, cell-based; conditions: in vivo
# [2] = Drug uptake in human A-375 cells xenografted in bilateral tumors bearing BALB/c mouse model at ~7.4 MBq measured for 50 mins by micro-PET imaging analysis; assay type: ADME, cell-based; conditions: in vivo
# [3] = Biodistribution in bilateral tumors bearing BALB/c mouse model assessed as ratio of drug uptake in human A-375 cells expressing PD-L1 to drug uptake in human A-375 cells at ~7.4 MBq measured for 50 mins by micro-PET imaging analysis; assay type: ADME, organism-based, Neoplasm; conditions: a-375, 50 min
# [4] = target: T1, Programmed cell death protein 1/Programmed cell death 1 ligand 1 (Homo sapiens, UniProt Q9NZQ7); assay: Inhibition of His-tagged PD-1 (unknown origin)/hFc-tagged PD-L1 (unknown origin) protein-protein interaction incubated for 15 mins by HTRF assay; assay type: protein-complex assay
# T1 sequence (Q15116 whole entry): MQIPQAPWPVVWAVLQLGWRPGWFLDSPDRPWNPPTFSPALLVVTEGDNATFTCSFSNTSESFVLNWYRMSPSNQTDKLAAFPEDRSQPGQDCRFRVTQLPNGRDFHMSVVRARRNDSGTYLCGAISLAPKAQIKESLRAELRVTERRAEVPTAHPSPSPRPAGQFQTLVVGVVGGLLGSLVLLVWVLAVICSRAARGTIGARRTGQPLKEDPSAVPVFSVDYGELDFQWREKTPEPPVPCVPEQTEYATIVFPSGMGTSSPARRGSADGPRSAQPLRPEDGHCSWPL
# T1 sequence (Q9NZQ7 whole entry): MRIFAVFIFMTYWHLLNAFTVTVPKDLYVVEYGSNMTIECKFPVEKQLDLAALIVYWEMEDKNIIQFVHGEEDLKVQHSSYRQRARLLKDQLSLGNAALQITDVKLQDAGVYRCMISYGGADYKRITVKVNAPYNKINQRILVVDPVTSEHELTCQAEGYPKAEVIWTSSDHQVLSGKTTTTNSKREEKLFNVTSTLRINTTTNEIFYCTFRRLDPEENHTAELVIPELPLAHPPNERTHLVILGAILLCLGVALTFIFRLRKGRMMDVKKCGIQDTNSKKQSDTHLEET
# In short: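 Small molecules were tested as 10-fold dilution series at a constant final 0.2% DMSO. IC50 came from a four-parameter variable-slope fit of normalized data, with three independent repeats.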
# [5] = target: T1, Programmed cell death protein 1/Programmed cell death 1 ligand 1; assay: Inhibition of Ig-tagged PD-1 (unknown origin)/His-tagged PD-L1 (unknown origin) protein-protein interaction preincubated with PD-L1 for 15 mins followed by PD-1 addition measured after 15 mins by HTRF assay; assay type: protein-complex assay
# [6] = target: Programmed cell death 1 ligand 1 (Homo sapiens) (UniProt Q9NZQ7); assay: Inhibition of [89Zr]Zr-atezolizumab binding from human PD-L1 transfected in CHO cells assessed as radioligand activity at 5000 nM preincubated for 30 mins followed by [89Zr]Zr-atezolizumab addition measured after 60 mins by Wizard2 gamma counter analysis (reference value: 8.4 %); assay type: cell-based; parameters: scale not given: the % may be the effect or the level left; conditions: time 90.0 min
# Chain of Programmed cell death 1 ligand 1 (Homo sapiens) (Q9NZQ7 whole entry): as above
# [7] = Drug uptake in mouse B16-F10 cells expressing PD-L1 in xenograft model; assay type: ADME, cell-based; conditions: in vivo
# [8] = target: Programmed cell death 1 ligand 1 (Homo sapiens) (UniProt Q9NZQ7); assay: Inhibition of [89Zr]Zr-atezolizumab binding from human PD-L1 transfected in CHO cells assessed as radioligand activity at 200 nM preincubated for 30 mins followed by [89Zr]Zr-atezolizumab addition measured after 60 mins by Wizard2 gamma counter analysis (reference value: 8.4 %); assay type: cell-based; parameters: scale not given: the % may be the effect or the level left; conditions: time 90.0 min
# [9] = Biodistribution in brain of NSG mouse xenografted with CHO-K1 cells/CHO cells expressing hPD-L1 at 31.91 +/- 3.05 MBq measured for 60 mins by micro-PET analysis; assay type: ADME, organism-based; conditions: in vivo, 1 h
# In short: (§1)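 Dynamic whole-body μPET/CT ran up to 60 min and was reconstructed by OSEM3D/MAP. Volumes of interest came from fused PET/CT, with uptake normalized to injected dose and volume as %ID/cc.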
# CHO-K1 [10] = assay: Biodistribution in CHO-K1 cells xenografted in NSG mouse co-xenografted with CHO cells expressing hPD-L1 at 31.91 +/- 3.05 MBq measured for 30 to 70 mins by Wizard2 gamma counter analysis; assay type: ADME, organism-based, Cricetulus griseus; conditions: chinese hamster, in vivo, time 30-70 min
# In short: (§2)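 Male NSG mice, 8–10 weeks old, carried subcutaneous CHO-K1 and CHO-hPD-L1 xenografts on opposite flanks (1.5 × 10^6 cells each in PBS/matrigel 1:1). Eleven days after inoculation, radiotracer was injected into the lateral tail vein under isoflurane. Organs were collected at 30, 40 and 70 min, wet-weighed and gamma-counted for 30 s. Counts were background- and decay-corrected to injection, expressed as %ID/g.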
# CHO [11] = assay: Biodistribution in CHO cells expressing hPD-L1 xenografted in NSG mouse co-xenografted with CHO-K1 cells at 31.91 +/- 3.05 MBq measured for 60 mins by micro-PET analysis; assay type: ADME, organism-based, Cricetulus griseus; conditions: chinese hamster, in vivo, 1 h; in short: as §1
# [12] = Stability in mouse plasma assessed as compound remaining measured for 60 mins by HPLC analysis; assay type: ADME, cell-free; conditions: read-out: Stability
# In short: (§3)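 Formulated radiotracer (25 μL) was incubated in 1250 μL pooled mouse or human plasma at 37 °C. At 0, 15, 30 and 60 min, aliquots were quenched with equal-volume MeCN and centrifuged (4 min, 4 °C, 21,380g). Intact tracer (%) was measured by reversed-phase radio-HPLC.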
# [13] = Biodistribution in intestine of NSG mouse xenografted with CHO-K1 cells/CHO cells expressing hPD-L1 at 31.91 +/- 3.05 MBq measured for 60 mins by micro-PET analysis; assay type: ADME, organism-based; conditions: in vivo, 1 h; in short: as §1
# [14] = Biodistribution in white adipose tissue of NSG mouse xenografted with CHO-K1 cells/CHO cells expressing hPD-L1 at 31.91 +/- 3.05 MBq measured for 60 mins by micro-PET analysis; assay type: ADME, organism-based; conditions: in vivo, 1 h; in short: as §1
# [15] = Biodistribution in kidney of NSG mouse xenografted with CHO-K1 cells/CHO cells expressing hPD-L1 at 31.91 +/- 3.05 MBq measured for 30 to 70 mins by Wizard2 gamma counter analysis; assay type: ADME, organism-based; conditions: in vivo, time 30-70 min; in short: as §2
# [16] = Biodistribution in kidney of NSG mouse xenografted with CHO-K1 cells/CHO cells expressing hPD-L1 at 31.91 +/- 3.05 MBq measured for 60 mins by micro-PET analysis; assay type: ADME, organism-based; conditions: in vivo, 1 h; in short: as §1
# [17] = Biodistribution in lung of NSG mouse xenografted with CHO-K1 cells/CHO cells expressing hPD-L1 at 31.91 +/- 3.05 MBq measured for 30 to 70 mins by Wizard2 gamma counter analysis; assay type: ADME, organism-based; conditions: in vivo, time 30-70 min; in short: as §2
# CHO [18] = assay: Biodistribution in CHO cells expressing hPD-L1 xenografted in NSG mouse co-xenografted with CHO-K1 cells at 31.91 +/- 3.05 MBq measured for 30 to 70 mins by Wizard2 gamma counter analysis; assay type: ADME, organism-based, Cricetulus griseus; conditions: chinese hamster, in vivo, time 30-70 min; in short: as §2
# [19] = Drug metabolism in brain of NSG mouse xenografted with CHO-K1 cells/CHO cells expressing hPD-L1 assessed as accumulation of radiometabolite formation at 31.91 +/- 3.05 MBq measured for 60 mins by micro-PET analysis; assay type: ADME, tissue-based; conditions: in vivo, 1 h
# [20] = Biodistribution in gall bladder of NSG mouse xenografted with CHO-K1 cells/CHO cells expressing hPD-L1 at 31.91 +/- 3.05 MBq measured for 60 mins by micro-PET analysis; assay type: ADME, organism-based; conditions: in vivo, 1 h; in short: as §1
# [21] = Drug metabolism in white adipose tissue of NSG mouse xenografted with CHO-K1 cells/CHO cells expressing hPD-L1 assessed as accumulation of radiometabolite formation at 31.91 +/- 3.05 MBq measured for 60 mins by micro-PET analysis; assay type: ADME, tissue-based; conditions: in vivo, 1 h
# CHO-K1 [22] = assay: Biodistribution in CHO-K1 cells xenografted in NSG mouse co-xenografted with CHO cells expressing hPD-L1 at 31.91 +/- 3.05 MBq measured for 60 mins by micro-PET analysis; assay type: ADME, organism-based, Cricetulus griseus; conditions: chinese hamster, in vivo, 1 h; in short: as §1
# [23] = Stability in human plasma assessed as compound remaining measured for 60 mins by HPLC analysis; assay type: ADME, cell-free; conditions: read-out: Stability; in short: as §3
# [24] = Biodistribution in liver of NSG mouse xenografted with CHO-K1 cells/CHO cells expressing hPD-L1 at 31.91 +/- 3.05 MBq measured for 60 mins by micro-PET analysis; assay type: ADME, organism-based; conditions: in vivo, 1 h; in short: as §1
# [25] = Biodistribution in liver of NSG mouse xenografted with CHO-K1 cells/CHO cells expressing hPD-L1 at 31.91 +/- 3.05 MBq measured for 30 to 70 mins by Wizard2 gamma counter analysis; assay type: ADME, organism-based; conditions: in vivo, time 30-70 min; in short: as §2
# [26] = Drug uptake in human A-375 cells expressing PD-L1 xenografted in bilateral tumors bearing BALB/c mouse model at ~2.5 MBq measured for 120 mins by autoradiography; assay type: ADME, cell-based; conditions: in vivo, 2 h
# [27] = Drug uptake in human A-375 cells xenografted in bilateral tumors bearing BALB/c mouse model at ~2.5 MBq measured for 120 mins by autoradiography; assay type: ADME, cell-based; conditions: in vivo, 2 h
# [28] = Biodistribution in bilateral tumors bearing BALB/c mouse model assessed as ratio of drug uptake in human A-375 cells expressing PD-L1 to drug uptake in human A-375 cells at ~2.5 MBq measured for 120 mins by autoradiography; assay type: ADME, organism-based, Neoplasm; conditions: a-375, 2 h
structure (smiles),measurement,setting,value
Cc1c(COc2cc(OCc3cccc(C#N)c3)c(CN3CCN(CCOCCOCCOCC[18F])CC3)cc2Cl)cccc1-c1ccc2c(c1)OCCO2,Drug uptake,[1],3.53 %ID/ml
same,Drug uptake,[2],1.19 %ID/ml
same,Ratio,[3],3
N#Cc1cc(COc2cc(OCc3cccc(-c4ccc5c(c4)OCCO5)c3Br)c(Cl)cc2CN2CCCC[C@H]2C(=O)O)ccn1,pIC50,[4],12.00
Cc1cc(CN2CCCCC2C(=O)O)ccc1OCc1cccc(-c2ccccc2)c1C (configuration not stated),pIC50,[5],8.22
COc1cc(OCc2cccc(-c3ccc4c(c3)OCCO4)c2C)cc(OC)c1CNCCNC(C)=O,pIC50,[5],8.22
Cc1c(COc2cc(OCc3ccnc(C#N)c3)c(CN(C)[C@H](CO)C(=O)O)cc2Cl)cccc1-c1ccc2c(c1)OCCO2,Activity,[6],4.2%
Cc1c(COc2cc(OCc3cccc(OS(=O)(=O)[18F])c3)c(CNC(CO)(CO)CO)cc2Cl)cccc1-c1ccc2c(c1)OCCO2,Drug uptake,[7],3.33 %ID/ml
CCOC(=O)/C(C#N)=C/c1cccc(C#N)c1,Activity,[8],0%
N#Cc1cncc(COc2cc(OCc3cccc(-c4ccccc4)c3Br)c(Cl)cc2CN2CCCC[C@H]2C(=O)O)c1,pIC50,[4],11.00
Cc1c(COc2cc(OCc3ccnc(C#N)c3)c(CN([11CH3])CCO)cc2Cl)cccc1-c1ccc2c(c1)OCCO2,Drug uptake,[9],< 1.2 %ID/cc
same,Drug uptake,CHO-K1 [10],< 1.5 % ID/g
same,Drug uptake,CHO [11],< 1.2 %ID/cc
same,remaining at 1 h,[12],> 99%
same,Drug uptake,[13],Active
same,Drug uptake,[14],< 1.2 %ID/cc
same,Drug uptake,[15],Active
same,Drug uptake,[16],Active
same,Drug uptake,[17],Active
same,Drug uptake,CHO [18],< 1.5 % ID/g
same,Drug metabolism,[19],Metabolite_Notdetected
same,Drug uptake,[20],Active
same,Drug metabolism,[21],Metabolite_Notdetected
same,Drug uptake,CHO-K1 [22],< 1.2 %ID/cc
same,remaining at 1 h,[23],> 99%
same,Drug uptake,[24],Active
same,Drug uptake,[25],Active
Cc1c(COc2cc(OCc3cccc(C#N)c3)c(CNCCNC(=O)CO/N=C/[C@H]([18F])[C@@H](O)[C@H](O)[C@H](O)CO)cc2Cl)cccc1-c1ccc2c(c1)OCCO2,Drug uptake,[26],3.98 % ID/g
same,Drug uptake,[27],1.38 % ID/g
same,Ratio,[28],2.9
CCOc1cccc(-c2cccc(COc3cc(OC)c(CNCCNC(C)=O)c(OC)c3)c2C)c1,pIC50,[5],6.96
Cc1c(COc2cc(OCc3ccnc(C#N)c3)c(CN(C)CCO)cc2Cl)cccc1-c1ccc2c(c1)OCCO2,Activity,[6],4.7%
